In general, IC50 refers to the concentration at which inhibition is half-maximal. The term Ki denotes the dissociation constant of the complex between target and ligand, obtained from inhibition or displacement. The low end stands for tighter binding, the high end for weaker binding. For orientation: logP means a log measure of how a compound divides between an organic and an aqueous phase. High values mean a more lipophilic compound, low ones a more hydrophilic compound.

The species entered for data set [1] is Rattus norvegicus. Put plainly: Concentration required to reduce the specific binding of [3H]NPA by 50% to rat corpus striatum. The class given is functional, organism-based. The gist of the method:
(§1)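 Male rat (200-225 g) striatal homogenate, 2.5 mg wet weight per tube, in 15 mM Tris-HCl pH 7.5 with 1 mM EDTA and 0.01% ascorbic acid. [3H]NPA 0.50 nM final, 25 °C for 20 min. Nonspecific binding with 1 μM d-butaclamol. Displacer tested over 10⁻¹¹–10⁻⁵ M in triplicate. IC50 = 50% reduction of specific binding, mean ± SEM of three experiments.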

The species entered for data set [2] is Rattus norvegicus. Put plainly: Binding affinity to rat corpus striatum was determined using [3H]NPA as radioligand. The class given is functional. The gist of the method: as §1
Data set [3] deals with Rattus norvegicus. Put plainly: Effect on 6,7-dihydroxy-3-chromanamine metabolism was determined by measuring concentration of 6,7-dihydroxy-3-chromanamine at a time interval of 45 min after ip administration of 100 umol/kg of compound. The format is functional, organism-based. A digest of the protocol: (§2)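 Female rats (180-200 g) given 100 μmol/kg ip in saline with 0.1% sodium metabisulfite. Killed at 15 or 45 min; striatum dissected, frozen on dry ice and kept at -80 °C. Drug level measured by HPLC with electrochemical detection, mobile phase 0.1 M phosphate-acetate pH 4.5, against a standard. Corrected for 78.8% recovery from spiked brain. Mean ± SEM, n = 8.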

Data set [4] has as its system Rattus norvegicus. Put plainly: Effect on HVA metabolism was determined by measuring concentration of HVA at a time interval of 15 minutes after ip administration of 100 umol/kg of compound. The class given is functional, organism-based. The gist of the method:
(§3)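 Female rats (180-200 g) given 100 μmol/kg ip in saline with 0.1% sodium metabisulfite, killed at 15 or 45 min. Striatum frozen on dry ice and kept at -80 °C. DA, DOPAC and HVA isolated on Sephadex G-10, then measured by reversed-phase C18 HPLC with amperometric detection. Control cerebellum used as blank. Not corrected for recovery (86-89%). Mean ± SEM.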

Data set [5] concerns Rattus norvegicus. Description: Effect on 6,7-dihydroxy-3-chromanamine metabolism was determined by measuring concentration of 6,7-dihydroxy-3-chromanamine at a time interval of 15 min after ip administration of 100 umol/kg of compound. The format is functional, organism-based. A digest of the protocol: as §2
In data set [6] the test system is Rattus norvegicus. Put plainly: Effect on DOPAC metabolism was determined by measuring concentration of DOPAC at a time interval of 15 minutes after ip administration of 100 umol/kg of compound. The class given is functional, organism-based. A digest of the protocol: as §3
Data set [7] relates to Rattus norvegicus. Put plainly: Effect on HVA metabolism was determined by measuring concentration of HVA at a time interval of 45 minutes after ip administration of 100 umol/kg of compound. The class given is functional, organism-based. A digest of the protocol: as §3
Data set [8] deals with Rattus norvegicus. Put plainly: Effect on HVA metabolism was determined by measuring concentration of HVA at a time interval of 0 minutes after ip administration of 100 umol/kg of compound. The class given is functional, organism-based.
Data set [9] deals with Rattus norvegicus. Description: Effect on DOPAC metabolism was determined by measuring concentration of DOPAC at a time interval of 45 minutes after ip administration of 100 umol/kg of compound. The class given is functional, organism-based. A digest of the protocol: as §3
Data set [10] concerns Rattus norvegicus. Description: Effect on DOPAC metabolism was determined by measuring concentration of DOPAC at a time interval of 0 minutes after ip administration of 100 umol/kg of compound. The class given is functional, organism-based.
Data set [11] concerns Rattus norvegicus. Description: Effect on DA metabolism was determined by measuring concentration of DA at a time interval of 45 min after ip administration of 100 umol/kg of compound. The class given is functional, organism-based. A digest of the protocol:
as §3

Data set [12] in a line: Partition coefficient (logP). The class given is physicochemical. The following applies: octanol/water. A digest of the protocol: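 Log P measured in octanol-phosphate buffer at pH 7.4. Phases analysed by the same HPLC-electrochemical method. Mean ± SD, n = 6.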
In data set [13] the test system is Rattus norvegicus. Put plainly: Effect on DA metabolism was determined by measuring concentration of DA at a time interval of 0 minutes after ip administration of 100 umol/kg of compound. The class given is functional, organism-based.
Data set [14] concerns Rattus norvegicus. Put plainly: Effect on DA metabolism was determined by measuring concentration of DA at a time interval of 15 minutes after ip administration of 100 umol/kg of compound. The class given is functional, organism-based. A digest of the protocol:
as §3

Regarding `CN1CCc2cccc3c2[C@H]1Cc1ccc(O)c(O)c1-3` [APOMORPHINE], in the data set filed under Rattus norvegicus [1], the IC50 was 22.6 nM. The same compound gave a Ki in the data set listed under Rattus norvegicus [2] of 10.5 nM.
Turning to `NC1COc2cc(O)c(O)cc2C1` (centres undefined), the Concentration with Rattus norvegicus [3] came to 0.2 nM/g; with Rattus norvegicus [4], 0.83 µg/g; in the data set on Rattus norvegicus [5], 0.34 nM/g; in the data set with Rattus norvegicus [6] it was 0.97 µg/g; in the data set on Rattus norvegicus [7] it was 1.02 µg/g; with Rattus norvegicus [8], 0.91 µg/g. Moreover, the Concentration in the data set on Rattus norvegicus [9] stood at 1.02 µg/g; in the data set on Rattus norvegicus [10] it was 1.05 µg/g; in the data set with Rattus norvegicus [11], 10.8 µg/g; in the data set on Rattus norvegicus [13], 9.87 µg/g; in the data set with Rattus norvegicus [14] it was 10.5 µg/g. The IC50 in the data set listed under Rattus norvegicus [1] is 259 nM. The affinity in the data set filed under Rattus norvegicus [2], expressed as Ki, was 144 nM. The compound also gave a logP in data set [12] of 1.39.
The compound `NC1CCc2cc(O)c(O)cc2C1` (centres undefined) had an IC50 in the data set filed under Rattus norvegicus [1] of 24.5 nM. Besides, the Ki in the data set filed under Rattus norvegicus [2] amounted to 12 nM. This compound returned a logP in data set [12] of 1.88.

(Values after ChEMBL document CHEMBL1122617, “6,7-Dihydroxy-3-chromanamine: synthesis and pharmacological activity of an oxygen isostere of the dopamine agonist 6,7-dihydroxy-2-aminotetralin” (J Med Chem, 1984).)
